Screening data (PubChem BioAssay)
Rows were chosen to be rich in hits. Some 2.7% of all compounds tested hit in one or more screens of this group.
PAFAH2 inh: PAFAH2 enzyme inhibitors, primary screen, biochemical, fluorescence polarization, human. Platelet-activating factor acetylhydrolase 2, cytoplasmic (Homo sapiens), Q99487. recombinant PAFAH2, FP-rhodamine activity probe. inhibition, % at 3.39 µM. 340,000 tested, 0.99% active;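 active = inhibition above the mean over all tested compounds plus 3 SD, cut at about 30% in these data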;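 note: inhibitors block probe labeling of enzyme so polarization drops; 0% = enzyme with DMSO and 100% = wells lacking PAFAH2 protein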
ASAP1 GAP inh: inhibitors of human ASAP1 ArfGAP activity, primary screen, biochemical, fluorescence polarization; ASAP1-stimulated ARF1 GTP hydrolysis, GDP FP detection; inhibition, % at 16.5 µM; 360,000 tested, 0.19% active; in the data active = inhibition above about 25%;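 note: 0% = vehicle with enzyme and substrate and 100% = no enzyme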
pPAFAH inh: pPAFAH enzyme inhibitors, primary screen, biochemical, fluorescence polarization, human; 330,000 tested, 1.5% active; recombinant pPAFAH, FP-rhodamine probe fluorescence polarization; inhibition, % at 3.39 µM; Platelet-activating factor acetylhydrolase (Homo sapiens), Q13093;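 active = inhibition above the mean inhibition across the screen plus 3 SD, cut at about 25% in these data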;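 note: inhibitors block binding of the rhodamine activity-based probe so polarization drops; 0% = enzyme with DMSO and 100% = wells lacking pPAFAH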
Target sequence (Q13093 whole entry, looked up): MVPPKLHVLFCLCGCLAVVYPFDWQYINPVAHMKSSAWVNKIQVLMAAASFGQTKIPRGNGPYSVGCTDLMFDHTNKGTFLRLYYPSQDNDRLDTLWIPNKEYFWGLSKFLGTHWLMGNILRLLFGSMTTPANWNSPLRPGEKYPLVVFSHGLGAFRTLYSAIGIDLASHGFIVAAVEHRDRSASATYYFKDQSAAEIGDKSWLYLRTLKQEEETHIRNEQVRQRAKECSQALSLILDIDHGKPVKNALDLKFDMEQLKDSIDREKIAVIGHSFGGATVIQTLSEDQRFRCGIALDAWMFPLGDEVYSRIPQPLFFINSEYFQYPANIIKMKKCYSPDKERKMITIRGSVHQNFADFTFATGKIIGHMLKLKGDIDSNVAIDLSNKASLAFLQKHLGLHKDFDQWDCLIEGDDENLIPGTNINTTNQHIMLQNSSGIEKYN
ARFGAP1 inh: inhibitors of rat ARFGAP1 GAP activity, primary screen, biochemical, fluorescence polarization, GDP tracer. inhibition, % at 16.5 µM. Arfgap1-stimulated ARF1 GTP hydrolysis, GDP FP detection. AID 651572, 2012. ADP-ribosylation factor GTPase-activating protein 1 (Rattus norvegicus), Q62848. 360,000 tested, 0.26% active;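 active = inhibition above a per-plate limit, mean inhibition of low control wells plus 3 SD, cut at about 25% in these data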;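 note: 0% = DMSO wells with enzyme and 100% = wells lacking Arfgap1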
Target sequence (Q62848 1-136 limits assumed): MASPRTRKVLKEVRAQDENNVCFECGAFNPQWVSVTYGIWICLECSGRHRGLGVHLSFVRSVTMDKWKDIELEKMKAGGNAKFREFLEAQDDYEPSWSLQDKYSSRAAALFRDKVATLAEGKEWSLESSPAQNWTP
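Material: rat Arfgap1 catalytic domain, aa 1-136; also added: human ARF1(Δ1-17)-GTP substrate; compound dosing: one concentration, 16.5 µM, DMSO 1.26%; incubation: GTP hydrolysis reaction 2 h at 25 °C; measured by: Tracer-displacement fluorescence polarization with EDTA stop, 620/688 nm; evaluation: % inhibition from polarization; repeats: one replicate per compound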
PAFAH1B2 FP inh: PAFAH1B2 enzyme inhibitors, primary screen, biochemical, fluorescence polarization, human; Platelet-activating factor acetylhydrolase IB subunit alpha2 (Homo sapiens), P68402; recombinant PAFAH1B2, FP-rhodamine activity probe; inhibition, % at 3.39 µM; 340,000 tested, 1.2% active; AID 492953, 2010;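 active = inhibition above the mean of all tested compounds plus 3 SD, cut at about 24% in these data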;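 note: 0% = enzyme with DMSO and 100% = wells lacking PAFAH1B2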
PAFAH1B3 inh: PAFAH1B3 enzyme inhibitors, primary screen, biochemical, fluorescence polarization, human; Platelet-activating factor acetylhydrolase IB subunit alpha1 (Homo sapiens), Q15102; recombinant PAFAH1B3, FP-rhodamine probe; inhibition, % at 3.39 µM; 340,000 tested, 0.28% active;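 active = inhibition above the screen-wide average of all tested compounds plus 3 SD, cut at about 25% in these data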;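 note: 0% = enzyme with DMSO only and 100% = wells lacking PAFAH1B3 protein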
Active calls of the source: *; / = not tested or not shown.

SMILES	PAFAH2 inh	ASAP1 GAP inh	pPAFAH inh	ARFGAP1 inh	PAFAH1B2 FP inh	PAFAH1B3 inh
CC(C)(C)c1cccc(N/C(=C\C(=O)c2ccccc2)c2ccccc2)c1	/	5	/	10	/	/
CCCCn1c(NC(=O)c2ccccc2)c(C#N)c2nc3ccccc3nc21	55*	-3	/	8	44*	59*
O=C(NCCc1ccc2c(c1)OCO2)Oc1ccccc1	/	6	/	18	/	/
O=S(=O)(N1CCCCC1)n1nnc2cc3ccccc3cc21	/	3	/	0	/	/
O=C(CCS(=O)(=O)c1ccc2c(c1)NC(=O)CS2)NCCc1ccccc1	3	-3	5	-1	2	8
Cc1ccc(SCc2[nH]nc3c2C(c2ccco2)C(C#N)=C(N)O3)cc1 (stereo not drawn)	7	12	7	-14	34*	14
C=CCN=C1NC(c2ccccc2C(F)(F)F)C(C(=O)OC)=C(C)N1Cc1ccc(C(F)(F)F)cc1 (stereo not drawn)	/	11	/	3	/	/
CCN(CC)c1ccc(NC(=O)COC(=O)Cc2ccsc2)cc1	1	1	/	9	2	-1
COC(=O)c1ccccc1S(=O)(=O)C(C)(C)C	-1	-1	2	13	0	7
COc1ccc(/C=N/N2C(=O)CSC2=S)cc1Br	0	15	29*	-5	-7	-9
CC(C)CN1CCC(CN2C(=S)NC[C@@H]2Cc2ccccc2)CC1	/	4	/	7	/	/
COC(=O)CSc1ccc(S(=O)(=O)N2CCC(C)CC2)cc1[N+](=O)[O-]	-4	-4	2	-5	27*	-5
COC(=O)Cc1nnn2c1[C@H](C)[C@@H](OC)c1cccc(Cl)c1-2	/	2	/	0	/	/
COc1ccc(NS(=O)(=O)c2cccc(NC(=O)C34CCC(CC3)C4)c2)cc1	10	0	26*	-3	7	4
CC(=O)OCc1c(C(F)(F)F)nn(C)c1SCc1ccc(Cl)cc1	2	2	2	-2	30*	3
CC(C)c1[nH]nc2c1C(c1ccc3c(c1)OCO3)NC2=O (stereo not drawn)	/	-5	/	18	/	/
O/N=C/c1ccc2ccccc2c1	-1	-18	0	-1	50*	5
C[C@@H]1CN([C@H](C)CO)C(=O)c2cc(NC(=O)Nc3ccc(C(F)(F)F)cc3)ccc2O[C@H]1CN(C)S(=O)(=O)c1cccs1	-75	26*	-25	11	-44	-91
C=CCN=C1NC(CCc2ccccc2)C(C(=O)OC)=C(C)N1C (stereo not drawn)	/	-4	/	-3	/	/
Cc1ccccc1CSc1ncnc2ccccc12	-2	9	32*	14	4	6
O=C(CC(=O)Nc1ccccc1[N+](=O)[O-])Nc1ccccc1[N+](=O)[O-]	1	0	-3	20	1	1
O=C(O)c1cc([N+](=O)[O-])ccc1NCCCc1ccccc1	14	-5	27*	6	50*	3
CCCS(=O)(=O)c1c(S(=O)(=O)CCC)c2c(C)cccn2c1C(N)=O	-5	0	5	11	4	2
O=[N+]([O-])c1ccc(N=Nc2ccc(O)cc2O)cc1	8	-11	4	0	-2	6
CCC[C@@H]1CCCO[C@@](C(=O)NCc2ccccn2)(C(F)(F)F)C1	9	3	1	-4	30*	9
SMILES	PAFAH2 inh	ASAP1 GAP inh	pPAFAH inh	ARFGAP1 inh	PAFAH1B2 FP inh	PAFAH1B3 inh
CCC(CCNC(=O)c1ccccc1)(CCNC(=O)c1ccccc1)[N+](=O)[O-]	-3	-4	/	6	4	9
CCC(=O)Nn1cnc2c(c1=O)C1(CCCCC1)Cc1ccccc1-2	-4	4	-2	9	33*	4
Cc1ccc(CCNC(=O)C2CCC(=O)N2C2CCCC2)cc1 (stereo not drawn)	-2	-6	-1	-16	27*	-9
COC(=O)c1cc2c(c3c4cc(C)ccc4n(S(=O)(=O)c4ccc(C)cc4)c13)C(=O)N(Cc1ccc(C(F)(F)F)cc1)C2	/	1	/	-23	/	/
CC(=O)N1CCN(c2ccc(NCc3ccc(Br)o3)cc2)CC1	3	6	11	-3	1	11
CC(CCc1ccccc1)NC(=O)COC(=O)c1cccn1C (stereo not drawn)	21	8	6	-2	3	3
O=C(NCC1COc2ccccc2O1)c1cccc(S(=O)(=O)N2CCOCC2)c1 (stereo not drawn)	1	7	-9	16	2	5
Cc1[nH]c2ccccc2c1N=Nc1cccc(C(=O)O)c1	7	2	5	2	2	8
Cc1cc(Nc2cc(Cl)cc(Cl)c2)cc(=O)n1-c1cc(Cl)cc(Cl)c1	/	10	/	9	/	/
CCOc1cccc(C=NNC(=O)C(=O)Nc2cccc(C(F)(F)F)c2)c1O	/	9	/	14	/	/
CC(C)(c1ccccc1)c1ccc(OCCN2CCOCC2)cc1	3	6	27*	2	17	4
O=C(CN1CCN(Cc2ccc(F)cc2Cl)C1=O)NCCc1ccc(Cl)cc1	-6	11	34*	-5	18	0
CC(C)CNC(=O)c1cc(=O)[nH]c2ccc(S(=O)(=O)Nc3ccc(F)cc3)cc12	-9	4	27*	4	12	9
CCN(Cc1ccccc1)c1ccc(/C=N/N=C(N)N)cc1	5	-8	7	8	25*	7
